According to paper PMC8451793 (Journal of Orthopaedic Research, 2020):

Tests used:
hMSCs and rTDSCs = assay: Tenocyte differentiation, immunostaining for tenocyte markers; assay type: cell-based, human, rat
In short: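 Cells incubated at 37°C, 5% CO2 with test compound across a dose range or DMSO; rTDSCs treated 4 days (representative images at 1.5 μM). Fixed and immunostained for SCXA, TNMD, TNC, MKX, THBS4 and type I/III collagens; secondary antibody alone as negative control; BMP + FGF as positive control. High-content imaging; percent of total cells marker-positive; n = 4, mean ± SD.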

[1] = tested on: CLK-mediated phosphorylation of SRSF1, SRSF4, SRSF5, SRSF6 in rTDSCs and hMSCs; assay: Western blot of phospho-SRSFs; assay type: cell-based, human, rat
In short: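 rTDSCs treated with test compound or DMSO for 24 h at 37°C, 5% CO2. Total protein extracted in RIPA buffer. Phospho-SRSF levels detected by Western blot with specific primary and secondary antibodies.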

COc1ccc2c(c1)[nH]c1c(C)nccc12 [harmine]
Potency in promoting tenocyte differentiation relative to SM04755 (hMSCs and rTDSCs): less potent than SM04755 | CLK-mediated phosphorylation of SRSF1, SRSF4, SRSF5 and SRSF6 [1]: no effects
